In series [1] the test system is Pseudomonas aeruginosa. Nature of the series: Bactericidal activity against Pseudomonas aeruginosa ATCC 9027 assessed as reduction in colony forming unit at 5 ug/ml measured at 22 hrs by time kill assay relative to control. In kind it is functional. Details: scale not given: the % may be the effect or the level left. Particulars: dose 5 µg/ml. In short, it runs like this: (§1)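 Overnight Pseudomonas aeruginosa culture adjusted in Mueller–Hinton broth to about 2.5 × 10⁵ CFU/mL. Compound added at 2.5, 5 or 10 µg/mL, then incubated at 37 °C with shaking (580 rpm) for 22 h. Viable colonies counted on plates at 2, 4, 6, 8 and 22 h. Quantification limit 100 CFU/mL; triplicate.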

Series [2] deals with Pseudomonas aeruginosa. Nature of the series: Bactericidal activity against Pseudomonas aeruginosa ATCC 9027 assessed as colony forming unit at 10 ug/ml measured at 6 hrs by time kill assay (reference value: 10^8 CFU/ml). In kind it is functional. The conditions noted are these: dose 10 µg/ml. In short, it runs like this: as §1
A further series has as its system Citrobacter freundii. In words: Antibacterial activity against Citrobacter freundii ATCC 8090 assessed as bacterial growth inhibition by CLSI protocol based serial microdilution method. In kind it is functional. On the technique in general: Broth dilution looks for growth in wells or tubes with falling amounts of substance.
Series [3] has as its system Staphylococcus aureus. In words: Bactericidal activity against […] Staphylococcus aureus ATCC 25923 assessed as reduction in colony forming unit at 5 ug/ml measured at 4 hrs by time kill assay relative to control. In kind it is functional. Details: scale not given: the % may be the effect or the level left. The conditions noted are these: dose 5 µg/ml. In short, it runs like this:
(§2)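 S. aureus overnight culture was adjusted in MHB to ~8 × 10⁵ CFU/mL. Compound was added and the mixture incubated at 37 °C with shaking (580 rpm) for 22 h. Aliquots were plated for colony counts at 2, 4, 6, 8 and 22 h, with a quantification limit of 100 CFU/mL. Runs were done in triplicate.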

Series [4] has as its system Staphylococcus aureus. Nature of the series: Bactericidal activity against […] Staphylococcus aureus ATCC 25923 assessed as reduction in colony forming unit at 2.5 ug/ml measured at 2 hrs by time kill assay relative to control. In kind it is functional. Details: scale not given: the % may be the effect or the level left. The conditions noted are these: dose 2.5 µg/ml. The gist of the method:
as §2

Series [5] in a line: Selectivity index, ratio of CC50 for HEK293T cells assessed as reduction in cell viability measured after 24 hrs by MTT assay to MIC for Candida albicans CEMTC 34 assessed as bacterial growth inhibition by CLSI protocol based serial microdilution method. Particulars: human, read-out: Selectivity Index. In kind it is toxicity. In short, it runs like this: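 SI = CC₅₀ (HEK293T) / MIC. HEK293T cells were seeded at 20,000/well overnight, then exposed to 10–250 µg/mL in IMDM with 10% FBS for 24 h. MTT was added for 4 h, solubilised with SDS-HCl, and read at 570 nm; duplicates, ≥2 independent runs. MIC came from two-fold dilutions in Sabouraud dextrose broth at ~5 × 10⁵ CFU/mL, 37 °C with shaking, read at 595 nm, in duplicate.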
On the technique in general: Tetrazolium dyes change colour on reduction, which living cells bring about.

A word on the MIC: it is the lowest concentration that inhibits growth of the organism.

Regarding `CCCCCCCCCCCC[N+]12CC[N+](CCC[N+]34CC[N+](CCCCCCCCCCCC)(CC3)CC4)(CC1)CC2`, the Activity entry is on record as “>=99.9%” with Pseudomonas aeruginosa [1] and less than 100 CFU/ml in the series on Pseudomonas aeruginosa [2]. For the same molecule, in the series on Citrobacter freundii, the MIC was found to be 1.6 µg/mL.
With `CCCCCCCCCCCC[N+]12CC[N+](Cc3ccccc3C[N+]34CC[N+](CCCCCCCCCCCC)(CC3)CC4)(CC1)CC2`, the Activity entry is reported as “>=99.9%” in the series on Pseudomonas aeruginosa [1], 99.9% in the series with Staphylococcus aureus [3], “>=99%” in the series on Staphylococcus aureus [4] and less than 100 CFU/ml in the series with Pseudomonas aeruginosa [2]. The selectivity ratio at 24 h in series [5] amounted to 1. The MIC in the series on Citrobacter freundii was determined as 1.6 µg/mL.

Values taken from ChEMBL document CHEMBL4715780, “Biological evaluation of tetracationic compounds based on two 1,4-diazabicyclo[2.2.2]octane moieties connected by different linkers” (Bioorg Med Chem, 2016).
